The record followed here is ChEMBL document CHEMBL3421606, “Organoselenocyanates and symmetrical diselenides redox modulators: Design, synthesis and biological evaluation” (Eur J Med Chem, 2015).

Molecules are shown by their SMILES.

Broadly, the IC50 is the midpoint of a concentration-inhibition curve.

One series has as its system HepG2. Put plainly: Cytotoxicity against human HepG2 cells after 48 hrs by MTT assay. It is filed as functional, cell-based. The essentials:
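HepG2 grown in DMEM with 10% calf serum at 37 °C. Seeded at 50,000 cells/mL, grown 2 days, then serial compound dilutions added for 48 h at 37 °C, 10% CO2. MTT at 0.5 mg/mL final for 2 h; formazan dissolved in DMSO and read at 590 nm. IC50 = concentration giving 50% of untreated-control absorbance, from dose-response curves, mean of two parallel experiments. 5-FU as reference.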

Series [1] can be described thus: Antioxidant activity assessed as DPPH free radical scavenging activity after 30 mins by spectrophotometry. It is filed as physicochemical. Conditions: 0.5 h; call rule not given here. The essentials: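 Compounds in methanol at 1 mg/ml. 200 µL added to 0.4 ml of 0.1 mM DPPH in methanol. Kept 30 min in the dark, then absorbance read at 517 nm against a blank (methanol, no DPPH). Scavenging % = (A blank − A sample)/A blank x 100. Ascorbic acid and ebselen served as reference antioxidants.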
On the technique in general: Loss of DPPH colour is used to gauge radical scavenging.

A short description of series [2]: Antioxidant activity assessed as glutathione peroxidase like activity after 3 mins by spectrophotometry. It is filed as physicochemical. The conditions noted are these: 0.05 h. An outline of the steps: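 NADPH-glutathione reductase coupled assay in 50 mM phosphate buffer with 0.1% Triton X-100, plus glutathione, glutathione reductase and NADPH. Compound at 41 µM; reaction started with 0.8 mM H2O2. A340 recorded over 3 min to give ΔA/min, background-corrected for H2O2+GSH and for compound colour. Ebselen 41 µM as reference.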

Series [3] is described as follows: Antioxidant activity assessed as bleomycin-Fe2+-induced DNA degradation after 1 hr by spectrophotometry. It is filed as physicochemical. The essentials: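 Mix of calf thymus DNA 0.5 mg/ml, bleomycin sulfate 0.05 mg/ml, MgCl2 5 mM, FeCl3 and test compound 2 mM, held 1 h at 37 °C. Stopped with EDTA, then 1% TBA and 25% HCl added, heated 80 °C 30 min. Cooled and centrifuged; TBA-reactive substances read at 532 nm as MDA equivalents. Ascorbic acid as reference. Means of 3 replicates.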

In series [4] the test system is Staphylococcus aureus. Put plainly: Antimicrobial activity against Staphylococcus aureus assessed as diameter of inhibition zone after 2 days by agar diffusion assay. Type of series: functional. An outline of the steps: (§1)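 Agar well/disc diffusion. 100 µL of suspension, 1x10^8 CFU/mL bacteria on nutrient agar or 1x10^4 spores/mL C. albicans on potato dextrose agar. 6 mm paper discs soaked with 20 µl of 1 mg/ml compound (20 µg per disc), incubated at 30°C. Inhibition zone diameter (mm) read after 1 and 2 days. Ampicillin (bacteria) and clotrimazole (fungus) controls at the same concentration.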
Background: A growth-free zone around the sample is the usual read-out of agar diffusion tests.

In series [5] the test system is Staphylococcus aureus. Put plainly: Antimicrobial activity against Staphylococcus aureus assessed as diameter of inhibition zone after 2 days by agar diffusion assay relative to ampicillin. Type of series: functional. Further details: concentration or dose not given beside the values. The essentials: (§2)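 Agar diffusion with 6 mm discs carrying 20 µL of 1 mg/ml compound on nutrient agar seeded with 1x10^8 CFU/mL bacteria, incubated at 30°C. Ampicillin run the same way at the same concentration. % activity index = inhibition zone of compound / inhibition zone of ampicillin x 100.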

The subject of series [6] is Escherichia coli. The series can be described thus: Antimicrobial activity against Escherichia coli assessed as diameter of inhibition zone after 2 days by agar diffusion assay. Type of series: functional. An outline of the steps:
as §1

In series [7] the test system is Escherichia coli. The series can be described thus: Antimicrobial activity against Escherichia coli assessed as diameter of inhibition zone after 2 days by agar diffusion assay relative to ampicillin. Type of series: functional. An outline of the steps:
as §2

The test system of the next series is Candida albicans. The series can be described thus: Antimicrobial activity against Candida albicans assessed as diameter of inhibition zone after 1 day by agar diffusion assay. Type of series: functional. The essentials:
as §1

[8] abbreviates: Homo sapiens, HepG2, 48 h, read-out: IC50.

For the molecule `O=c1c2ccccc2[se]n1-c1ccc([Se][Se]c2ccc(-n3[se]c4ccccc4c3=O)cc2)cc1`, in the series with HepG2 (setting [8]), the IC50 came to 40 µM. The values for the Activity entry in series [1] and in series [2] were “Active” and “Not Active”, respectively. Moreover, in series [3], the OD came out at 0.06.

For `O=c1c2ccccc2[se]n1-c1ccccc1` [EBSELEN], the result in [1] and in [2] was Active.

Regarding `O=c1[nH]cc(F)c(=O)[nH]1` [FLUOROURACIL], the IC50 in the series with HepG2 (setting [8]) stood at 8 µM.

With `Cc1ccc(C(C(=O)NC(C)(C)C)N(CCc2c[nH]c3ccccc23)C(=O)c2ccccc2[Se][Se]c2ccccc2C(=O)N(CCc2c[nH]c3ccccc23)C(C(=O)NC(C)(C)C)c2ccc(C)cc2)cc1` (stereo not drawn), in the series with HepG2 (hepg2), the IC50 entry is “Not Active”. Besides, the Activity entry was “Not Active” in series [1] and “Active” in series [2]. Besides, the OD in series [3] is listed as 0.073. The “diameter of the inhibition zone (DIZ)” value in the series on Staphylococcus aureus [4] was 12 mm. Besides, the Activity_index in the series with Staphylococcus aureus [5] is reported as 55%.

As for `N#C[Se]c1ccc(N2C(=O)C=CC2=O)cc1`, in the series with HepG2 (setting [8]), the IC50 is 0.6 µM. In addition, the Activity result was “Not Active” in [1] and “Active” in series [2]. Moreover, in series [3], the OD worked out at 0.082.

Consider `N#C[Se]c1ccc(NC(=O)CCCC(=O)O)cc1`, for which the half-maximal inhibitory concentration (IC50) in the series on HepG2 (setting [8]) was 7 µM. The Activity result is listed as “Not Active” in [1] and “Active” in series [2]. Besides, the OD in series [3] was determined as 0.068. Further, the “diameter of the inhibition zone (DIZ)” value in the series with Staphylococcus aureus [4] is listed as 20 mm. In the series with Staphylococcus aureus [5], the Activity_index amounted to 91%.

For `O=C1C=CC(=O)N1c1ccc([Se][Se]c2ccc(N3C(=O)C=CC3=O)cc2)cc1`, the IC50 in the series on HepG2 (setting [8]) was 13 µM. The outcome in [1] and in series [2] was Active. The OD in series [3] came out at 0.055. Moreover, the “diameter of the inhibition zone (DIZ)” value with Escherichia coli [6] came out at 7 mm. Besides, the Activity_index in the series on Escherichia coli [7] stood at 29%.

Turning to `N#C[Se]c1ccc(NC(=O)/C=C\C(=O)O)cc1`, in the series with HepG2 (setting [8]), the IC50 stood at 5 µM. In addition, the outcome in series [1] was Active. Further, the OD in [3] came out at 0.051. In addition, the “diameter of the inhibition zone (DIZ)” value was 16 mm in the series with Staphylococcus aureus [4] and 27 mm with Candida albicans. Further, in the series on Staphylococcus aureus [5], the Activity_index is listed as 73%.

Turning to `N#C[Se]c1ccc(N2C(=O)CCCC2=O)cc1`, the IC50 in the series on HepG2 (setting [8]) worked out at 47 µM. The Activity entry in series [1] is given as “Not Active”; in series [2] it was “Active”. Besides, the OD in [3] is listed as 0.078.

As for `O=C1CCCC(=O)N1c1ccc([Se][Se]c2ccc(N3C(=O)CCCC3=O)cc2)cc1`, the IC50 in the series with HepG2 (setting [8]) amounted to 35 µM. The Activity result is “Not Active” in series [1] and “Active” in series [2]. Also, the OD in [3] worked out at 0.09. Also, in the series with Staphylococcus aureus [4], the “diameter of the inhibition zone (DIZ)” value was determined as 21 mm. The Activity_index with Staphylococcus aureus [5] came to 90%.

`CC(C)C(C(=O)NC(C)(C)C)N(CCc1c[nH]c2ccccc12)C(=O)c1ccccc1[Se][Se]c1ccccc1C(=O)N(CCc1c[nH]c2ccccc12)C(C(=O)NC(C)(C)C)C(C)C` (stereo not drawn): the IC50 in the series with HepG2 (setting [8]) is 45 µM. Further, the Activity entry in [1] is listed as “Not Active”; in series [2], “Active”. The OD in series [3] came out at 0.07.

On to `CC1(C)S[C@@H]2[C@H](NC(=O)[C@H](N)c3ccccc3)C(=O)N2[C@H]1C(=O)O` [AMPICILLIN], for which the “diameter of the inhibition zone (DIZ)” value in the series on Escherichia coli [6] was 24 mm; with Staphylococcus aureus [4] it was 22 mm.

For `O=C(O)CCC(=O)Nc1ccc([Se][Se]c2ccc(NC(=O)CCC(=O)O)cc2)cc1`, the IC50 entry in the series with HepG2 (hepg2) is “Not Active”. Also, the outcome in series [1] and in series [2] was Active. For the same molecule, the OD in series [3] worked out at 0.088. For the same molecule, the “diameter of the inhibition zone (DIZ)” value with Staphylococcus aureus [4] turned out to be 20 mm; in the series with Candida albicans, 19 mm. In addition, the Activity_index with Staphylococcus aureus [5] is given as 91%.

For the molecule `N#C[Se]c1ccc(-n2[se]c3ccccc3c2=O)cc1`, in the series on HepG2 (setting [8]), the IC50 came to 64 µM. In addition, the Activity result in series [1] is recorded as “Active”; in series [2], “Not Active”. The OD in series [3] is 0.09.

With `N#C[Se]c1ccc(NC(=O)CCC(=O)O)cc1`, the IC50 entry in the series on HepG2 (hepg2) is on record as “Not Active”. Moreover, the outcome in series [1] was Active. Besides, the OD in series [3] turned out to be 0.053. Further, the “diameter of the inhibition zone (DIZ)” value in the series on Staphylococcus aureus [4] is reported as 15 mm. In addition, in the series on Staphylococcus aureus [5], the Activity_index turned out to be 68%.

For the molecule `Clc1ccccc1C(c1ccccc1)(c1ccccc1)n1ccnc1` [CLOTRIMAZOLE], the “diameter of the inhibition zone (DIZ)” value with Candida albicans is 28 mm.

Turning to `O=C1O[C@H]([C@@H](O)CO)C(O)=C1O` [ASCORBIC ACID], the OD in series [3] is recorded as 0.062.

As for `N#C[Se]c1ccc(N2C(=O)CCC2=O)cc1`, the IC50 entry in the series on HepG2 (hepg2) is “Not Active”. Also, the Activity result in series [1] is recorded as “Not Active”. Moreover, the OD in [3] was 0.065. In addition, the figures for the “diameter of the inhibition zone (DIZ)” value with Staphylococcus aureus [4] and with Candida albicans were 21 mm and 28 mm, respectively. Besides, the Activity_index in the series with Staphylococcus aureus [5] amounted to 95%.

As for `O=C(O)/C=C\C(=O)Nc1ccc([Se][Se]c2ccc(NC(=O)/C=C\C(=O)O)cc2)cc1`, in the series on HepG2 (setting [8]), the IC50 was found to be 3 µM. Further, the result in series [1] and in series [2] was Active. The OD in series [3] was 0.089. The “diameter of the inhibition zone (DIZ)” value in the series with Staphylococcus aureus [4] was found to be 21 mm. In addition, the Activity_index with Staphylococcus aureus [5] is recorded as 95%.

For `O=C(O)CCCC(=O)Nc1ccc([Se][Se]c2ccc(NC(=O)CCCC(=O)O)cc2)cc1`, in the series with HepG2 (setting [8]), the IC50 was found to be 67 µM. In addition, the result in [1] and in series [2] was Active. Moreover, the OD in series [3] is listed as 0.083. Further, the “diameter of the inhibition zone (DIZ)” value in the series with Staphylococcus aureus [4] came out at 20 mm; with Candida albicans it was 16 mm. In addition, in the series with Staphylococcus aureus [5], the Activity_index came to 91%.

On to `CC(C)C(C(=O)NC(C)(C)C)N(Cc1ccccc1)C(=O)c1ccccc1[Se][Se]c1ccccc1C(=O)N(Cc1ccccc1)C(C(=O)NC(C)(C)C)C(C)C` (stereo not drawn), for which the half-maximal inhibitory concentration (IC50) result with HepG2 (hepg2) was “Not Active”. Further, the Activity entry is reported as “Not Active” in [1] and “Active” in series [2]. In addition, in [3], the OD stood at 0.073.

`O=C1CCC(=O)N1c1ccc([Se][Se]c2ccc(N3C(=O)CCC3=O)cc2)cc1`: in the series on HepG2 (setting [8]), the concentration for half-maximal inhibition (IC50) is 14 µM. Further, the Activity result was “Not Active” in series [1] and “Active” in [2]. Also, the OD in [3] came to 0.074. Further, the “diameter of the inhibition zone (DIZ)” value in the series with Staphylococcus aureus [4] turned out to be 14 mm. The Activity_index in the series on Staphylococcus aureus [5] was determined as 64%.
